Measured values reported in ChEMBL document CHEMBL2331220, “Benzimidazole clubbed with triazolo-thiadiazoles and triazolo-thiadiazines: new anticancer agents” (2013).

How the values were obtained:
Format in all cases: functional
NCI-H23 = assay: Cytotoxicity against human NCI-H23 cells after 48 hrs by SRB assay; settings: NCI-H23, 48 h
How it was run: (§1)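 NCI 60-line five-dose screen. Cells were preincubated 24 h at 37 °C under 5% CO2 and 100% humidity, and time-zero plates were TCA-fixed when compound was added. Five 10-fold concentrations (0.01–100) were tested for 48 h. Cells were fixed with cold TCA (final 10%, 60 min, 4 °C), stained with 0.4% SRB for 10 min, and read at 515 nm. GI50, TGI and LC50 came from growth-percentage formulas, with out-of-range values given as > or <.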

MDA-MB-231 = assay: Cytotoxicity against human MDA-MB-231 cells after 48 hrs by SRB assay; settings: MDA-MB-231, 48 h; how it was run: as §1
CAKI-1 = assay: Cytotoxicity against human Caki1 cells after 48 hrs by SRB assay; settings: CAKI-1, 48 h; how it was run: as §1
NCI-H460 = assay: Cytotoxicity against human NCI-H460 cells after 48 hrs by SRB assay; settings: NCI-H460, 48 h; how it was run: as §1
NCI-H322M = assay: Cytotoxicity against human NCI-H322M cells after 48 hrs by SRB assay; how it was run: as §1
SF-539 = assay: Cytotoxicity against human SF539 cells after 48 hrs by SRB assay; settings: SF-539, 48 h; how it was run: as §1
[1] = read-out: LC50 (the source's name)
[2] = read-out: pLC50 (the source's name) (converted)

SMILES: O=C(CCc1nnc2sc(-c3ccc(Cl)cc3Cl)nn12)c1nc2ccccc2[nH]1
- GI50 (NCI-H23; read-out: GI50): 0.719 µM
- TGI (NCI-H23; read-out: TGI): 2.48 µM
- GI50 (NCI-H23; read-out: pGI50 (converted)): 0.724 µM
- TGI (NCI-H23; read-out: pTGI (converted)): 2.45 µM
- GI50 (MDA-MB-231; read-out: GI50): 1 µM
- LC50 (MDA-MB-231; read-out: LC50): 5.87 µM
- TGI (MDA-MB-231; read-out: TGI): 2.42 µM
- GI50 (MDA-MB-231; read-out: pGI50 (converted)): 1 µM
- LC50 (MDA-MB-231; read-out: pLC50 (converted)): 5.89 µM
- TGI (MDA-MB-231; read-out: pTGI (converted)): 2.4 µM
- GI50 (CAKI-1; read-out: GI50): 1.45 µM
- TGI (CAKI-1; read-out: TGI): 3.44 µM
- GI50 (CAKI-1; read-out: pGI50 (converted)): 1.45 µM
- TGI (CAKI-1; read-out: pTGI (converted)): 3.47 µM
- GI50 (NCI-H460; read-out: GI50): 0.766 µM
- CC50 (NCI-H460; [1]): 5.21 µM
- TGI (NCI-H460; read-out: TGI): 2.17 µM
- GI50 (NCI-H460; read-out: pGI50 (converted)): 0.759 µM
- CC50 (NCI-H460; [2]): 5.25 µM
- TGI (NCI-H460; read-out: pTGI (converted)): 2.19 µM
- GI50 (NCI-H322M; read-out: GI50): 1.76 µM
- CC50 (NCI-H322M; [1]): 7.94 µM
- TGI (NCI-H322M; read-out: TGI): 3.74 µM
- GI50 (NCI-H322M; read-out: pGI50 (converted)): 1.78 µM
- CC50 (NCI-H322M; [2]): 7.94 µM
- TGI (NCI-H322M; read-out: pTGI (converted)): 3.72 µM
- GI50 (SF-539; read-out: GI50): 2.17 µM
- CC50 (SF-539; [1]): 22.8 µM
- TGI (SF-539; read-out: TGI): 4.86 µM
- GI50 (SF-539; read-out: pGI50 (converted)): 2.19 µM
- CC50 (SF-539; [2]): 22.9 µM
- TGI (SF-539; read-out: pTGI (converted)): 4.9 µM
